# From paper PMC3823230 (Journal of Cellular and Molecular Medicine, 2012)
# Where a name gives a salt, the structure may show the parent alone. Read-outs that look alike come from different tables or passages of the source.
# What was measured:
# [1] = system: antibiotic-resistant strain (A–E) of P. aeruginosa; assay: MIC against antibiotic-resistant strains; assay type: cell-based, Pseudomonas aeruginosa; settings: for MIC: Pseudomonas aeruginosa; for Resistance/sensitivity class, strain A / MIC, P. aeruginosa strain A: antibiotic-resistant strain A; for Resistance/sensitivity class, strain B / MIC, P. aeruginosa strain B: antibiotic-resistant strain B; for Resistance/sensitivity class, strain C / MIC, P. aeruginosa strain C: antibiotic-resistant strain C; for Resistance/sensitivity class, strain D / MIC, P. aeruginosa strain D: antibiotic-resistant strain D; for Resistance/sensitivity class, strain E / MIC, P. aeruginosa strain E: antibiotic-resistant strain E
# [2] = system: db/db mice wounds with methicillin-resistant S. aureus; assay: Diabetic mouse infectious; assay type: in vivo
# Summary of the method: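 Male C57BL/6 db/db mice, n = 6–8 per group, backs depilated 3 days before surgery. Under anaesthesia, 15 mm dorsal punch biopsy wounds received 100 μl MRSA (1 × 10^4 cfu/ml) topically, with or without peptide (100 μg/ml) or saline, under semi-permeable polyurethane dressing. Dosing and photographic wound-area measurement on days 0, 2, 4, 7, 9, 11, 14, 16. Means ± S.E.M.; ANOVA with Fisher's PLSD.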
# [3] = system: C57BL/6 db/db mice, punch biopsy wounds; assay: Diabetic mouse wound-healing model; assay type: in vivo; settings: topical 100 μg/ml
# [4] = system: NIBS minipigs, full-thickness excisional wounds; assay: Porcine wound-healing model; assay type: in vivo, pig; settings: anti-vWF staining; in comparison to control group; N = 6
# Summary of the method: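 Three male NIBS minipigs (32.0–33.5 kg) premedicated with ketamine 500 mg/body under isoflurane 2–4%. Four 25 mm, 10 mm-deep full-thickness excisional wounds per side abdomen, 30 mm apart. Peptide 100 μg/ml or saline (200 μl/site) applied on days 0, 2, 4, 6, 8, 10 under polyurethane dressing. Day-12 frozen sections were acetone-fixed (−20°C, 15 min), and capillary EC immunostained with anti-vWF (1:200).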
# [5] = read-out: MIC, P. aeruginosa strain A
# [6] = read-out: MIC, P. aeruginosa strain B
# [7] = read-out: MIC, P. aeruginosa strain C
# [8] = read-out: MIC, P. aeruginosa strain D
# [9] = read-out: MIC, P. aeruginosa strain E
Molecule,"MIC [1, 5] [mg/L]","MIC [1, 6] [mg/L]","MIC [1, 7] [mg/L]","MIC [1, 8] [mg/L]","MIC [1, 9] [mg/L]","Resistance/sensitivity class, strain A [1]","Resistance/sensitivity class, strain B [1]","Resistance/sensitivity class, strain C [1]","Resistance/sensitivity class, strain D [1]","Resistance/sensitivity class, strain E [1]",other results
"C[C@H]1[C@H](NC(=O)/C(=N\OC(C)(C)C(=O)O)c2csc(N)n2)C(=O)N1S(=O)(=O)O [AZT, aztreonam]",< 8,> 16,< 8,< 8,> 16,S,R,S,S,R,
"CC(C)(O/N=C(\C(=O)N[C@@H]1C(=O)N2C(C(=O)[O-])=C(C[n+]3ccccc3)CS[C@H]12)c1csc(N)n1)C(=O)O [CAZ, ceftazidime hydrate]",< 8,< 8,< 8,< 8,> 32,S,S,S,S,R,
"CO/N=C(\C(=O)N[C@@H]1C(=O)N2C(C(=O)O)=C(C[N+]3(C)CCCC3)CS[C@H]12)c1csc(N)n1.Cl.O.[Cl-] [CFPM, cefepime hidrochloride hydrate]",,,,,,,,,,,"MIC, P. aeruginosa strain A [1]: < 8 mg/L; MIC, P. aeruginosa strain B [1]: < 8 mg/L; MIC, P. aeruginosa strain C [1]: < 8 mg/L; MIC, P. aeruginosa strain D [1]: < 8 mg/L; MIC, P. aeruginosa strain E [1]: > 16 mg/L"
"O=C(O)c1cn(C2CC2)c2cc(N3CCNCC3)c(F)cc2c1=O [CPFX, Ciprofloxacin hydrochloride]",< 1,< 1,< 1,< 1,> 2,,,,,,
"CCN1CCN(C(=O)N[C@@H](C(=O)N[C@@H]2C(=O)N3C(C(=O)O)=C(CSc4nnnn4C)CS[C@H]23)c2ccc(O)cc2)C(=O)C1=O [CPZ, cefoperazone sodium]",< 16,32,< 16,< 16,> 32,S,,S,S,R,
"C[C@@H]1O[C@@H]1P(=O)(O)O [FOM, fosfomycin sodium]",> 16,> 16,> 16,> 16,> 16,R,R,R,R,R,
"C[C@H]1COc2c(N3CCN(C)CC3)c(F)cc3c(=O)c(C(=O)O)cn1c23 [LVFX, levofloxacin hydrate]",< 2,< 2,< 2,4,> 4,S,S,S,S,R,
"NC[C@H]1O[C@H](O[C@H]2[C@H](O)[C@@H](O[C@H]3O[C@H](CO)[C@@H](O)[C@H](N)[C@H]3O)[C@H](N)C[C@@H]2N)[C@H](N)C[C@@H]1O [TOB, tobramycin]",> 8,< 4,> 8,< 4,< 4,R,S,R,S,S,
Gentamicin sulfate [GM],,,,,,R,S,R,S,,"MIC, P. aeruginosa strain A [1]: > 8 mg/L; MIC, P. aeruginosa strain B [1]: < 4 mg/L; MIC, P. aeruginosa strain C [1]: > 8 mg/L; MIC, P. aeruginosa strain D [1]: < 4 mg/L; MIC, P. aeruginosa strain E [1]: 8 mg/L"
LL37: well-known antimicrobial peptide with angiogenic effects,,,,,,,,,,,"Yellow pus on MRSA-infected wounds ([2]; MRSA 1 x 10^4 cfu/ml, co-treatment 100 μg/ml): attenuated the increase of yellow pus; Infectious wound size ([2]; MRSA, 100 μg/ml, days 11, 14 and 16 after treatment): significantly decreased wound size; Blood flow around the wound (LDI), diabetic mouse ([3]; 3 days after operation, compared with control group): significantly increased the blood flow; Spontaneous S. aureus infection of wounds during experiment ([3]; db/db mice): none of the mice; Wound size, diabetic mouse ([3]; db/db mice, day 14, versus control): significantly decreased wound size; Microcapillary density, porcine wound [4]: significantly increased"
